In brackets after ≈: the same amount, converted by molar mass.
Tests used:
TNF-α = test: Anti-inflammatory activity, ELISA, LPS-treated HaCaT cells; format: cell-based; conditions: 5 µmol/l for 12 h, then 1 µg/ml LPS 24 h, vs LPS, n = 3
In short: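 HaCaT cells were grown in DMEM with 10% FBS and 1% penicillin at 37 °C and 5% CO2. They were seeded in 6-well plates and precultured to 80% confluence. Test compound was given for 12 h, then 1 µg/ml LPS for 24 h. Medium-only (36 h) and LPS-only groups served as controls. TNF-α in the supernatant was measured by ELISA; n = 3.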

IL-8 mRNA = test: RT-PCR of inflammatory factors, LPS-treated HaCaT cells; format: cell-based; conditions: 5 µmol/l for 12 h, then 1 µg/ml LPS 24 h, n = 3
[1] = Visualization of skin penetration by CLSM; format: in vitro ADME, BALB/c-nu nude mice; conditions: 6 h treatment
In short: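 Dorsal skin was excised from six-week-old male BALB/c-nu nude mice and cleared of subcutaneous tissue. It was exposed to C6-loaded nanoparticles of the test compound, since the compound itself fluoresces weakly. Skin was processed as in the HPLC retention study, then imaged by confocal microscopy. Mean skin fluorescence intensity was calculated per group.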

[2] = Oil-water distribution coefficient; format: physicochemical; conditions: n-octanol/water, logP Average, 25 °C, n = 3
Sep. = test: Minimum inhibition concentration; format: cell-based, Staphylococcus epidermidis; conditions: Sep. (GDMCC 1.143), 1.5 × 10^6 CFU/ml, 48 h
In short: (§1)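 The parent compound was dissolved in DMSO/saline (1:9) and NPs were diluted in water. Samples were serially diluted (1:1 to 1:256, v/v) in LB or RCM broth and incubated 48 h with bacteria. Growth was scored visually. P. acnes (GDMCC 1.243) was grown on RCM at 37 °C anaerobically; S. aureus (GDMCC 1.1220) and S. epidermidis (GDMCC 1.143) were grown on NA at 37 °C.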

Sau. = test: Minimum inhibition concentration; format: cell-based, Staphylococcus aureus; conditions: Sau. (GDMCC 1.1220), 1.5 × 10^6 CFU/ml, 48 h
In short: as §1

P. acnes [3] = test: Minimum inhibition concentration; format: cell-based, Propionibacterium acnes; conditions: P. acnes (GDMCC 1.243), anaerobic, 1.5 × 10^6 CFU/ml, 48 h
In short: as §1

[4] = system: P. acnes-induced skin inflammation; test: P. acnes infection; format: in vivo, BALB/c-nu mice
In short: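 Six-week-old male BALB/c-nu mice were acclimatized 3 d. They received P. acnes (1.5 × 10^8 CFU/ml) daily by intradermal injection into dorsal skin at 0.05 ml/10 g; the blank group was not injected. Test compound in 1 mg/ml Carbopol 940 hydrogel was applied topically to the inflamed area at 0.05 g/10 g; controls were left untreated. Swelling length and width were measured by caliper, with volume V = a×b²/2.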

P. acnes [5] = test: In vivo antibacterial efficiency; set-up: species or system BALB/c-nu mice; conditions: after 7 d of treatment, vs control, n = 3
In short: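 Six-week-old male BALB/c-nu mice were acclimatized for 3 d. They received daily intradermal dorsal injections of P. acnes at 1.5 x 10^8 CFU/ml, 0.05 ml/10 g. Test compound in 1 mg/ml Carbopol 940 hydrogel was applied topically at 0.05 g/10 g; controls were untreated. At the end, 8 mm punch biopsies were homogenized in 2 ml PBS and diluted 10 times. A 0.1 ml aliquot was plated on RCM and grown anaerobically at 37 °C for 48 h. Colonies were counted and expressed as treated vs control (%).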

NF-κB (p65) = test: Immunohistochemical observation of skin; format: in vivo, BALB/c-nu mice; conditions: after 7 d topical hydrogel, vs control group, n = 3
In short: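 P. acnes-infected nude mice were treated topically with 1 mg/ml hydrogel. Skin was collected at the end of treatment and paraffin sections were immunostained with mouse anti-NF-κB p65 antibody (1:400). Staining was quantified as average optical density (AOD) per group by image analysis.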

| Compound | TNF-α expression level in supernatant (TNF-α) | IL-8 mRNA expression (IL-8 mRNA) | Penetration of C6 into the skin (CLSM) [1] | logP at 24 h [2] | MIC (Sep.) [µM] | MIC (Sau.) [µM] | MIC (P. acnes [3]) [µM] | Body weight and skin tolerance ([4]; 7-d treatment period, topical 1 mg/ml hydrogel) | Reduction in swelling volume ([4]; Day 7 of treatment, topical 1 mg/ml hydrogel (Carbopol 940), 0.05 g/10 g, n = 6) [%] | Histomorphological observation (HE staining) of skin ([4]; after 7 d topical 1 mg/ml hydrogel) | Quantity of P. acnes in the skin (P. acnes [5]) | NF-κB p65 expression in skin (AOD) (NF-κB (p65)) |
| --- | --- | --- | --- | --- | --- | --- | --- | --- | --- | --- | --- | --- |
| CC(C)(C)c1ccc(S(=O)(=O)/C=C/C#N)cc1 [BAY11-7085] | substantially suppressed TNF-α expression | restored to normal baseline levels |  |  |  |  |  |  |  |  |  |  |
| CCN(CC)c1ccc2cc(-c3nc4ccccc4s3)c(=O)oc2c1 [C6, coumarin-6] |  |  | solely observable in the skin's stratum corneum |  |  |  |  |  |  |  |  |  |
| C[C@H]1COC2=C1C(=O)C(=O)c1c2ccc2c1CCCC2(C)C [CTS, Cryptotanshinone] | although reduced, did not reach statistical significance |  |  | 4.49 | 125 (≈ 37 µg/mL) | 125 (≈ 37 µg/mL) | 250 (≈ 74.1 µg/mL) | no significant weight loss or skin dryness and erythema | 64.9 | reduction in skin thickness, accompanied by a decrease in keratinization | significantly reduced the quantity of P. acnes in the skin | slight reduction in NF-κB p65 expression |
